# Assay results as given in ChEMBL document CHEMBL1275447 (Antimicrob Agents Chemother, 2008).
# The source made the active and inactive calls. The rule behind the calls is not given here.
# Key:
# Pseudomonas aeruginosa [1] = test: Antibacterial activity against Pseudomonas aeruginosa isolate 1058 by microdilution method; type: functional
# Pseudomonas aeruginosa [2] = test: Antibacterial activity against Pseudomonas aeruginosa isolate 988 by microdilution method; type: functional
# Pseudomonas aeruginosa [3] = test: Antibacterial activity against Pseudomonas aeruginosa isolate 1006 by microdilution method; type: functional
# Pseudomonas aeruginosa [4] = test: Antibacterial activity against Pseudomonas aeruginosa isolate 968 by microdilution method; type: functional
# [5] = fT>MIC in human infected with Pseudomonas aeruginosa isolate 1062 at 500 mg administered as 1 hr infusion; type: functional
# [6] = fT>MIC in human infected with Pseudomonas aeruginosa isolate 935 at 500 mg administered as 1 hr infusion; type: functional
# [7] = fT>MIC in human infected with Pseudomonas aeruginosa isolate 906 at 500 mg administered as 1 hr infusion; type: functional
# [8] = fT>MIC in human infected with Pseudomonas aeruginosa isolate 944 at 500 mg administered as 1 hr infusion; type: functional
# [9] = fT>MIC in human infected with Pseudomonas aeruginosa isolate 1050 at 500 mg administered as 1 hr infusion; type: functional
# [10] = fT>MIC in human infected with Pseudomonas aeruginosa isolate 1060 at 500 mg administered as 1 hr infusion; type: functional
# [11] = fT>MIC in human infected with Pseudomonas aeruginosa isolate 896 at 500 mg administered as 1 hr infusion; type: functional
# [12] = fT>MIC in human infected with Pseudomonas aeruginosa isolate 869 at 500 mg administered as 4 hr infusion; type: functional
# [13] = fT>MIC in human infected with Pseudomonas aeruginosa isolate 1058 at 500 mg administered as 4 hr infusion; type: functional
# [14] = fT>MIC in human infected with Pseudomonas aeruginosa isolate 931 at 500 mg administered as 4 hr infusion; type: functional
# [15] = fT>MIC in neutropenic mouse infected with Pseudomonas aeruginosa isolate 993 at 500 mg administered as 1 hr infusion; type: functional
# In short: (§1)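 Free-drug time above MIC simulated from one-compartment mouse serum PK (25.2% protein binding). The mice were cyclophosphamide-neutropenic and uranyl nitrate-renally impaired. Regimen was subcutaneous 10, 15, 2.5, 1.25, 0.5, 0.25 mg/kg at 0, 0.5, 2.5, 4, 5.5, 7 h, repeated every 8 h over 24 h.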
# [16] = fT>MIC in neutropenic mouse infected with Pseudomonas aeruginosa isolate 1029 at 500 mg administered as 1 hr infusion; type: functional
# [17] = fT>MIC in neutropenic mouse infected with Pseudomonas aeruginosa isolate 906 at 500 mg administered as 1 hr infusion; type: functional; in short: as §1
# [18] = fT>MIC in neutropenic mouse infected with Pseudomonas aeruginosa isolate 1036 at 500 mg administered as 1 hr infusion; type: functional
# [19] = fT>MIC in neutropenic mouse infected with Pseudomonas aeruginosa isolate 869 at 500 mg administered as 4 hr infusion; type: functional
# In short: (§2)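 Mouse fT>MIC was modelled with first-order one-compartment serum PK and 25.2% binding. Mice were neutropenic (cyclophosphamide) with uranyl nitrate renal impairment. Subcutaneous doses were 5.5, 2.25, 4.5, 4.5, 4.5, 4.5, 0.75, 0.375 mg/kg at 0, 0.5, 1.5, 2.5, 3.5, 4.5, 6, 7.5 h per 8-h interval over 24 h.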
# [20] = fT>MIC in neutropenic mouse infected with Pseudomonas aeruginosa isolate 1005 at 500 mg administered as 4 hr infusion; type: functional
# [21] = fT>MIC in neutropenic mouse infected with Pseudomonas aeruginosa isolate 1052 at 500 mg administered as 4 hr infusion; type: functional; in short: as §2
# [22] = fT>MIC in neutropenic mouse infected with Pseudomonas aeruginosa isolate 979 at 500 mg administered as 4 hr infusion; type: functional; in short: as §2
# [23] = fT>MIC in neutropenic mouse infected with Pseudomonas aeruginosa isolate 1060 at 500 mg administered as 4 hr infusion; type: functional; in short: as §2
# [24] = fT>MIC in neutropenic mouse infected with Pseudomonas aeruginosa isolate 936 at 500 mg administered as 4 hr infusion; type: functional; in short: as §2
# [25] = fT>MIC in neutropenic mouse infected with Pseudomonas aeruginosa isolate 1006 at 500 mg administered as 4 hr infusion; type: functional
# [26] = fT>MIC in neutropenic mouse infected with Pseudomonas aeruginosa isolate 968 at 500 mg administered as 4 hr infusion; type: functional; in short: as §2
# [27] = Cmax in Pseudomonas aeruginosa ATCC 27853 infected neutropenic ICR mouse at 150 mg/kg, sc administered as single dose 2 hrs postinfection by HPLC; type: ADME, organism-based; parameters: dose 150 mg/kg, route subcutaneous; settings: in vivo
# In short: (§3)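 Neutropenic mice (cyclophosphamide ip 150 and 100 mg/kg, 4 and 1 days before inoculation) with uranyl nitrate 5 mg/kg ip 3 days before, for renal impairment. Thigh infection with ATCC 27853 at 10⁶ CFU/ml, 0.1 ml per thigh. Single sc doses 2 h later. Intracardiac blood from 6–12 mice per time point, eight time points over 4 h. Serum assayed by HPLC (linear 0.5–40 μg/ml). One-compartment first-order fit.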
# [28] = Elimination rate constant in Pseudomonas aeruginosa ATCC 27853 infected neutropenic ICR mouse at 10 mg/kg, sc administered as single dose 2 hrs postinfection; type: ADME, organism-based; parameters: dose 10 mg/kg, route subcutaneous; settings: in vivo; in short: as §3
# [29] = Elimination rate constant in Pseudomonas aeruginosa ATCC 27853 infected neutropenic ICR mouse at 150 mg/kg, sc administered as single dose 2 hrs postinfection; type: ADME, organism-based; parameters: dose 150 mg/kg, route subcutaneous; settings: in vivo; in short: as §3
# [30] = Half-life in Pseudomonas aeruginosa ATCC 27853 infected neutropenic ICR mouse at 10 mg/kg, sc administered as single dose 2 hrs postinfection; type: ADME, organism-based; parameters: dose 10 mg/kg, route subcutaneous; settings: in vivo; in short: as §3
# [31] = Half-life in Pseudomonas aeruginosa ATCC 27853 infected neutropenic ICR mouse at 50 mg/kg, sc administered as single dose 2 hrs postinfection; type: ADME, organism-based; parameters: dose 50 mg/kg, route subcutaneous; settings: in vivo; in short: as §3
# [32] = Cmax in Pseudomonas aeruginosa ATCC 27853 infected neutropenic ICR mouse at 5.5, 2.25, 4.5, 4.5, 4.5, 4.5, 0.75, and 0.375 mg/kg given at 0, 0.5, 1.5, 2.5, 3.5, 4.5, 6, and 7.5 h over 24 h; type: ADME, organism-based; parameters: dose 0.375 mg/kg; settings: in vivo
# [33] = Cmax in healthy human at 500 mg administered as as 4 hr infusion; type: ADME, organism-based; parameters: dose 500 mg; settings: in vivo, iv
# [34] = AUC in healthy human at 500 mg administered as 1 hr infusion; type: ADME, organism-based; settings: plasma, iv
# Pseudomonas aeruginosa [35] = test: Antibacterial activity against Pseudomonas aeruginosa isolate at 8 to 16 ug/ml after 24 hrs; type: functional, organism-based
# Pseudomonas aeruginosa [36] = test: Antibacterial activity against Pseudomonas aeruginosa isolate 944 by fractionation study; type: functional
# Pseudomonas aeruginosa [37] = test: Antibacterial activity against Pseudomonas aeruginosa isolate 1050 by fractionation study; type: functional
# Pseudomonas aeruginosa [38] = test: Antibacterial activity against Pseudomonas aeruginosa isolate 1060 by fractionation study; type: functional
# Pseudomonas aeruginosa [39] = test: Antibacterial activity against Pseudomonas aeruginosa at 2 times MIC; type: functional, organism-based
# In short: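 Time-kill in cation-adjusted Mueller-Hinton broth. Inoculum from overnight culture set to 0.5 McFarland, final 10⁶ CFU/ml, 37°C in ambient air for 24 h. 1×, 2× and 7× MIC plus drug-free controls. Samples taken at 0, 2, 4, 6, 12 and 24 h and plated on sheep blood agar. Detection limit 10² CFU/ml.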
smiles,measurement,setting,value
C[C@@H](O)[C@H]1C(=O)N2C(C(=O)O)=C(S[C@@H]3CN[C@H](CNS(N)(=O)=O)C3)[C@H](C)[C@H]12 [DORIPENEM],MIC,Pseudomonas aeruginosa [1],2 µg/mL
same,MIC,Pseudomonas aeruginosa [2],8 µg/mL
same,MIC,Pseudomonas aeruginosa [3],8 µg/mL
same,MIC,Pseudomonas aeruginosa [4],16 µg/mL
same,fT>MIC,[5],72.5%
same,fT>MIC,[6],55%
same,fT>MIC,[7],40%
same,fT>MIC,[8],27.5%
same,fT>MIC,[9],27.5%
same,fT>MIC,[10],27.5%
same,fT>MIC,[11],17.5%
same,fT>MIC,[12],100%
same,fT>MIC,[13],65%
same,fT>MIC,[14],55%
same,fT>MIC,[15],100%
same,fT>MIC,[16],100%
same,fT>MIC,[17],42.5%
same,fT>MIC,[18],42.5%
same,fT>MIC,[19],100%
same,fT>MIC,[20],82.5%
same,fT>MIC,[21],82.5%
same,fT>MIC,[22],70%
same,fT>MIC,[23],52.5%
same,fT>MIC,[24],0%
same,fT>MIC,[25],0%
same,fT>MIC,[26],0%
same,Cmax,[27],194000 ng/mL
same,k el at 2 h,[28],0.000467 s⁻¹
same,k el at 2 h,[29],0.000433 s⁻¹
same,half-life,[30],24.6 min
same,half-life,[31],20.4 min
same,Cmax,[32],7990 ng/mL
same,Cmax,[33],7790 ng/mL
same,AUC at 1 h,[34],32600 ng·h/mL
same,Activity,Pseudomonas aeruginosa [35],inactive
same,MIC,Pseudomonas aeruginosa [36],3 µg/mL
same,MIC,Pseudomonas aeruginosa [37],4 µg/mL
same,MIC,Pseudomonas aeruginosa [38],2.75 µg/mL
same,Activity,Pseudomonas aeruginosa [39],inactive
